Experimental data taken from ChEMBL document CHEMBL4321800, “Synthesis, Identification, and Structure-Activity Relationship Analysis of GATA4 and NKX2-5 Protein-Protein Interaction Modulators” (J Med Chem, 2019).

What was measured:
Type in all cases: cell-based
[1] = target: Homeobox protein Nkx-2.5 (Mus musculus) (UniProt P42582); experiment: Modulation of mouse NKX2-5 expressed in Chlorocebus aethiops COS1 cells harboring 3xHA reporter gene assessed as protein-induced transcriptional activity at 10 uM after 24 hrs by luciferase reporter gene assay relative to control
Outline: (§1)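 COS-1 cells seeded 14 000/well and grown overnight. Transfection for 6 h in serum- and antibiotic-free medium with pGL3-3xHA reporter (100 ng/well) and pMT2-NKX2-5 (25 ng/well), Fugene 6 1:3. Compound or 0.1% DMSO vehicle for 24 h, then luciferase luminescence. Triplicate wells with Grubbs outlier removal, % of control.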

[2] = target: T1, GATA4/NKX2-5 (Mus musculus) (UniProt Q08369+P42582); experiment: Modulation of mouse GATA4/mouse NKX2-5 protein-protein interaction expressed in Chlorocebus aethiops COS1 cells harboring 3xHA reporter gene assessed as transcriptional synergy at 10 uM after 24 hrs by luciferase reporter gene assay relative to control
Outline: (§2)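 COS-1 cells seeded 14 000/well, grown overnight, then transfected for 6 h in serum- and antibiotic-free medium with pGL3-3xHA reporter (three NKX2-5 sites, 100 ng/well) plus pMT2-GATA4 and pMT2-NKX2-5 (total 50 ng/well), Fugene 6 at 1:3 DNA/reagent. Compound or 0.1% DMSO vehicle for 24 h, then luminescence read. Triplicates, Grubbs outliers removed, expressed as % of control.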

[3] = target: Transcription factor GATA-4 (Mus musculus) (UniProt Q08369); experiment: Modulation of mouse GATA4 expressed in Chlorocebus aethiops COS1 cells harboring NP-112 reporter gene assessed as BNP promoter-driven transcriptional activity at 10 uM after 24 hrs by luciferase reporter gene assay relative to control
Outline: (§3)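 GATA reporter assay: COS-1 cells (14 000/well, overnight) transfected 6 h serum/antibiotic-free with NP-112 reporter (tandem GATA sites plus rat BNP minimal promoter, 100 ng/well) and pMT2-GATA4 (25 ng/well), Fugene 6 1:3. Treated 24 h with compound or 0.1% DMSO. Luminescence read; triplicates, Grubbs outliers removed, % of control.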

COS-1 = experiment: Induction of necrosis in Chlorocebus aethiops COS1 cells assessed as LDH release at 1 to 30 uM after 24 hrs by LDH assay relative to control; details: cos-1, 24 h
Outline: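 COS-1 cells in DMEM with 10% FBS at 37 °C, 5% CO₂, plated 10 000/well and exposed next day to 1–30 μM for 24 h. Medium samples mixed with NAD, iodonitrotetrazolium, lactate and phenazine methosulfate in 0.2 M Tris-HCl pH 8.2, 30 min at room temperature. Stopped with acetic acid, A490 read and normalized to maximal and spontaneous release.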

[4] = target: T1, GATA4/NKX2-5 (Mus musculus); experiment: Enhancement of mouse GATA4/mouse NKX2-5 protein-protein interaction expressed in Chlorocebus aethiops COS1 cells harboring 3xHA reporter gene assessed as transcriptional synergy at 10 uM after 24 hrs by luciferase reporter gene assay relative to control; outline: as §2
[5] = target: Transcription factor GATA-4 (Mus musculus) (UniProt Q08369); experiment: Enhancement of mouse GATA4 expressed in Chlorocebus aethiops COS1 cells harboring NP-112 reporter gene assessed as BNP promoter-driven transcriptional activity at 10 uM after 24 hrs by luciferase reporter gene assay relative to control; outline: as §3
[6] = target: Transcription factor GATA-4 (Mus musculus) (UniProt Q08369); experiment: Inhibition of mouse GATA4 expressed in Chlorocebus aethiops COS1 cells harboring NP-112 reporter gene assessed as BNP promoter-driven transcriptional activity at 10 uM after 24 hrs by luciferase reporter gene assay relative to control; parameters: scale not given: the % may be the effect or the level left; outline: as §3
[7] = target: Homeobox protein Nkx-2.5 (Mus musculus) (UniProt P42582); experiment: Inhibition of mouse NKX2-5 expressed in Chlorocebus aethiops COS1 cells harboring 3xHA reporter gene assessed as protein-induced transcriptional activity at 10 uM after 24 hrs by luciferase reporter gene assay relative to control; parameters: scale not given: the % may be the effect or the level left; outline: as §1
[8] = target: Homeobox protein Nkx-2.5 (Mus musculus) (UniProt P42582); experiment: Enhancement of mouse NKX2-5 expressed in Chlorocebus aethiops COS1 cells harboring 3xHA reporter gene assessed as protein-induced transcriptional activity at 10 uM after 24 hrs by luciferase reporter gene assay relative to control; outline: as §1
[9] = target: T1, GATA4/NKX2-5 (Mus musculus); experiment: Inhibition of mouse GATA4/mouse NKX2-5 protein-protein interaction expressed in Chlorocebus aethiops COS1 cells harboring 3xHA reporter gene assessed as transcriptional synergy at 10 uM after 24 hrs by luciferase reporter gene assay relative to control; parameters: scale not given: the % may be the effect or the level left; outline: as §2

Homeobox protein Nkx-2.5 (Mus musculus), sequence (P42582 whole entry): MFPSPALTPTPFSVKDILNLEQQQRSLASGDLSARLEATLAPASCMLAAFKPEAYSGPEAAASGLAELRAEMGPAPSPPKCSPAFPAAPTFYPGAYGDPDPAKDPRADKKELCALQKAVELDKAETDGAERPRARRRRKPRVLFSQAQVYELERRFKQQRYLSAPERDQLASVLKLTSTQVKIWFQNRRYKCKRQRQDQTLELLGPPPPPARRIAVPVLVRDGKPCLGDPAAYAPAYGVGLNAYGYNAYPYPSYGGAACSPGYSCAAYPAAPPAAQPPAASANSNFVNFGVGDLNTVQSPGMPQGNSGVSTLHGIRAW
Transcription factor GATA-4 (Mus musculus), sequence (Q08369 whole entry): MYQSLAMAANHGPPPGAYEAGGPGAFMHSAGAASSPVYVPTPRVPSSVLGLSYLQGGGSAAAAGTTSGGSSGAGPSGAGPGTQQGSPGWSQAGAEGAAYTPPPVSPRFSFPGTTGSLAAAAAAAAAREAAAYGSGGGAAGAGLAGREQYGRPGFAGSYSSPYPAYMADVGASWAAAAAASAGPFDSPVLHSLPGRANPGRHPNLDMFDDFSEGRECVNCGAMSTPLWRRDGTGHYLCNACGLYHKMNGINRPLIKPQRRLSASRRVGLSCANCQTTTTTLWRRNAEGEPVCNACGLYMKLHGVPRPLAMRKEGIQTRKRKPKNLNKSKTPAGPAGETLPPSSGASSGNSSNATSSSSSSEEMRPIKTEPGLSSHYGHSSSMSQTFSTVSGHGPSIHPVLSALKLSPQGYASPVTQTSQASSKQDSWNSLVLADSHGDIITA

Activity [1] [%] | Activity [2] [%] | Activity [3] [%] | SMILES | Activity (COS-1) [%] | also measured
49 | 41 | 52 | CCN(CC)c1ccc(NC(=O)c2snnc2-c2ccccc2)cc1 | < 8 | 
 |  |  | Cc1onc(-c2ccccc2)c1COc1ccc(C(=O)O)cc1 |  | Activity [4]: 120%
93 | 99 |  | CCN(CC)c1ccc(NC(=O)c2cn(C)nc2-c2cc(C)on2)cc1 |  | Activity [5]: 130%
100 | 97 | 99 | CCN(CC)c1ccc(N(C)C(=O)c2c(-c3ccccc3)noc2C)cc1 |  | 
 |  |  | CCN(CC)c1ccc(NC(=O)c2c(-c3ccccc3)nnn2CCc2ccccc2)cc1 | < 8 | Activity [6]: 38%; Activity [7]: 34%
96 | 85 | 97 | CCN(CC)c1ccc(NC(=O)c2cc(C)sc2-c2cc(C)on2)cc1 |  | 
110 | 110 | 99 | CCN(CC)c1ccc(NC(=O)c2c(-c3ccoc3)noc2C)cc1 |  | 
97 | 98 |  | Cc1onc(-c2ccccc2)c1C(=O)Nc1ccc(C(=O)OCCCC#N)cc1 |  | Activity [5]: 110%
 |  |  | CC(C)c1ccc(NC(=O)c2noc3c2CCc2sccc2-3)cc1 |  | Activity [4]: 130%; Activity [5]: 120%
97 | 88 | 110 | CCN(CC)c1ccc(NC(=O)c2c(-c3ccccc3Cl)noc2C)cc1 |  | 
 |  |  | CCN(c1ccc(NC(=O)c2c(C)noc2-c2cc(C)on2)cc1)C(C)C |  | Activity [5]: 120%
 | 100 |  | CCc1noc(C)c1C(=O)Nc1ccc(N(CC)CC)cc1 |  | Activity [8]: 160%; Activity [5]: 140%
 |  |  | CN(C)c1ccc(/N=C/c2c[nH]nc2-c2ccc(F)cc2)cc1 |  | Activity [8]: 140%; Activity [5]: 120%
 | 41 | 75 | CCN(c1ccc(NC(=O)c2c(-c3ccccc3)noc2C)cc1)C(C)C | < 8 | Activity [7]: 34%
80 | 76 | 78 | CCC(=O)c1ccc(OCc2c(-c3ccccc3)noc2C)cc1 |  | 
67 | 43 | 78 | CCC(OC)c1ccc(OCc2c(-c3ccccc3)noc2C)cc1 (racemic) | < 8 | 
50 | 47 | 62 | CCN(CC)c1ccc(NC(=O)c2cnoc2-c2ccccc2)cc1 | < 8 | 
53 | 31 | 66 | Cc1onc(-c2ccccc2)c1C(=O)Nc1ccc2oc(-c3ccccc3)cc(=O)c2c1 | < 8 | 
84 | 78 | 100 | CCN(CC)c1ccc(NC(=O)c2c(C)noc2-c2cc(C)on2)cc1 | < 8 | 
 | 90 | 100 | Cc1onc(-c2ccccc2)c1C(=O)Nc1ccc(C(=O)OCCCCC#N)cc1 |  | Activity [8]: 150%
 |  |  | CCN(c1ccc(NC(=O)c2c(C)noc2-c2snnc2C)cc1)C(C)C |  | Activity [9]: 19%
61 | 61 | 79 | CCN(CC)c1ccc(NC(=O)c2c(-c3ccncc3)noc2C)cc1 | < 8 | 
110 | 100 |  | CCN(CC)c1ccc(NC(=O)c2cc(C)oc2-c2cc(C)on2)cc1 |  | Activity [5]: 140%
 |  |  | CC(=O)c1ccc(NC(=O)c2cc(-c3ccco3)on2)cc1 |  | Activity [4]: 130%
97 | 110 | 110 | Cc1onc(-c2ccccc2)c1C(=O)Nc1ccc(-c2ccccc2)cc1 |  | 

Activity [1] [%] | Activity [2] [%] | Activity [3] [%] | SMILES | Activity (COS-1) [%] | also measured
88 | 100 | 92 | CCN(CC)c1ccc(NC(=O)c2c(-c3ccc(C)s3)noc2C)cc1 |  | 
 |  |  | CCN(CC)c1ccc(NC(=O)c2cnoc2C2CC2)cc1 |  | Activity [4]: 140%
 |  |  | CCN(CC)c1ccc(NC(=O)c2cnc3ncccn23)cc1 | < 8 | Activity [8]: 120%; Activity [4]: 140%; Activity [5]: 130%
86 | 78 | 94 | CCN(CC)c1ccc(NC(=O)c2c(C)nc3ccccn23)cc1 |  | 
90 | 79 | 66 | CCN(CC)c1ccc(NC(=O)c2c(-n3cccc3)sc(C)c2C)cc1 |  | 
 |  |  | Cc1onc(-c2ccccc2)c1NC(=O)c1ccc(N2CCN(C)CC2)cc1 |  | Activity [4]: 120%
47 | 44 | 79 | CCN(CC)c1ccc(NC(=O)c2c(-c3ccc(F)cc3)noc2C)cc1 | < 8 | 
86 | 100 | 110 | CCN(CC)c1ccc(NC(=O)c2c(-c3coc(C)n3)noc2C)cc1 |  | 
 |  |  | CCN(CC)c1ccc(-n2c(=O)c3c(C)onc3c3ccccc32)cc1 |  | Activity [8]: 110%
 |  |  | Cc1cc(-c2onc(C)c2C(=O)Nc2ccc3oc(-c4ccccc4)cc(=O)c3c2)no1 |  | Activity [8]: 110%; Activity [5]: 120%
 |  |  | CCC(C)NC(=O)c1cc(-c2ccco2)on1 (stereo not drawn) |  | Activity [4]: 140%
 |  |  | Cc1onc(-c2ccccc2)c1C(=O)Nc1ccc(C(=O)OCCC#N)cc1 |  | Activity [8]: 130%
89 | 91 | 77 | CCN(CC)c1ccc(CNc2c(-c3ccccc3)noc2C)cc1 | < 8 | 
 |  |  | C#CC[N+](CC)(CC)c1ccc(NC(=O)c2c(-c3ccccc3)noc2C)cc1 |  | Activity [8]: 120%
96 | 110 | 110 | Cc1onc(-c2ccccc2)c1C(=O)Nc1nc(C(C)(C)C)cs1 |  | 
73 | 53 | 80 | C=CCN(Cc1ccc(N(CC)CC)cc1)c1c(-c2ccccc2)noc1C | < 8 | 
 |  |  | CCN(CC)c1ccc(NC(=O)c2csc3nnsc23)cc1 |  | Activity [4]: 130%
 |  |  | Cc1onc(-c2ccccc2)c1C(=O)N(C)c1ccc(C(=O)O)cc1 |  | Activity [4]: 130%
71 | 52 | 72 | CCN(CC)c1ccc(CN(C(=O)C(F)(F)F)c2c(-c3ccccc3)noc2C)cc1 | < 8 | 
65 | 52 |  | CCN(CC)c1ccc(NC(=O)c2cnc(SC)n2-c2ccc(F)cc2)cc1 | < 8 | Activity [6]: 45%
87 | 100 | 100 | CCN(CC)c1ccc(NC(=O)c2c(-c3cc(C)on3)noc2C)cc1 |  | 
 | 110 | 110 | CCN(CC)c1ccc(NC(=O)c2cn(C)cc2-c2cc(C)on2)cc1 |  | Activity [8]: 110%
52 | 52 | 71 | Cc1onc(-c2ccccc2)c1COc1ccc(C(=O)OCCCC#N)cc1 |  | 
 | 25 |  | CCN(CC)c1ccc(NC(=O)c2csc([N+](=O)[O-])c2)cc1 | < 8 | Activity [6]: 23%; Activity [7]: 26%; Activity [9]: 25%
84 | 66 | 71 | CCN(CC)c1ccc(NC(=O)c2c(-c3ccsc3)noc2C)cc1 | < 8 | 

SMILES | Activity [1] [%] | Activity [2] [%] | Activity [3] [%] | Activity (COS-1) [%] | also measured
Cc1onc(-c2ccccc2)c1C(=O)Nc1ccc(C#C[Si](C)(C)C)cc1 | 75 | 69 | 93 | < 8 | 
